Reference: ChEMBL document CHEMBL3779855, “In vitro screening of 2-(1H-imidazol-1-yl)-1-phenylethanol derivatives as antiprotozoal agents and docking studies on Trypanosoma cruzi CYP51” (Eur J Med Chem, 2016)

Experiments:
Leishmania infantum = assay: Antiparasitic activity against amastigote stage of Leishmania infantum MHOM/MA-BE/67 infected in mouse peritoneal macrophages after 5 days by Giemsa staining based microscopic analysis; type: functional, organism-based; conditions: MHOM/MA-BE/67, 120 h
MRC5 = assay: Cytotoxicity against human MRC5 cells assessed as cell viability after 4 to 7 days by Alamar Blue staining based fluorometric analysis
[1] = Selectivity index, ratio of IC50 for human MRC5 cells to IC50 for nifurtimox-sensitive amastigote stage of Trypanosoma cruzi tulahuen CL2 infected in human MRC5 cells; type: toxicity, cell-based; conditions: read-out: Ratio IC50
Plasmodium falciparum = assay: Antiparasitic activity against chloroquine-resistant erythrocytic stage of Plasmodium falciparum K1 infected in […] after 72 hrs by NBT staining based spectroscopic analysis; type: functional, organism-based; conditions: K1, 72 h
Trypanosoma cruzi [2] = assay: Antiparasitic activity against nifurtimox-sensitive amastigote stage of Trypanosoma cruzi tulahuen CL2 infected in human MRC5 cells; type: functional, organism-based
[3] = system: Trypanosoma brucei rhodesiense; assay: Antiparasitic activity against suramin-sensitive trypomastigote stage of Trypanosoma brucei rhodesiense squib-427 infected in human MRC5 cells after 4 days by Alamar blue staining based fluorimetric analysis; type: functional, organism-based; conditions: squib-427, 96 h
[4] = Metabolic stability in human liver microsomes at 50 uM after 60 mins by LC-UV-MS analysis in the presence of NADPH-generating system; type: ADME; conditions: read-out: Stability
Method in brief: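 Test compound at 50 μM in pH 7.4 phosphate buffer with 2% DMSO, incubated at 37°C for 60 min with human liver microsomal protein and an NADPH-generating system. The reaction was then stopped, and parent drug and metabolites were measured by LC-UV-MS.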

Trypanosoma cruzi [5] = assay: Potency index, ratio of benznidazole IC50 to compound IC50 for nifurtimox-sensitive amastigote stage of Trypanosoma cruzi tulahuen CL2 infected in human MRC5 cells; type: functional

| SMILES | IC50 (Leishmania infantum) [µM] | IC50 (MRC5) [µM] | selectivity ratio [1] | IC50 (Plasmodium falciparum) [µM] | IC50 (Trypanosoma cruzi [2]) [µM] | IC50 [3] [µM] | remaining at 1 h, 50 µM [4] [%] | Ratio IC50 (Trypanosoma cruzi [5]) |
| --- | --- | --- | --- | --- | --- | --- | --- | --- |
| O=C(O[C@H](Cn1ccnc1)c1ccc(F)cc1)c1ccc(-c2ccccc2)cc1 | 34.6 | 8 | 16.3 | 2 | 0.49 | 33.7 |  |  |
| O=C(O[C@@H](Cn1ccnc1)c1ccc(F)cc1)c1ccc(-c2ccccc2)cc1 | > 64 | > 64 | > 35.6 | 2.3 | 1.8 | > 64 |  |  |
| CCCCCCCCCCCCCCCCOP(=O)([O-])OCC[N+](C)(C)C [MILTEFOSINE] | 10.4 |  |  |  |  |  |  |  |
| O=C(O[C@H](Cn1ccnc1)c1ccc(F)cc1)N1CCN(c2ccc([N+](=O)[O-])cc2)CC1 | > 64 | 8.2 | 1.5 | 1.3 | 5.44 | > 64 |  |  |
| O=C(O[C@@H](Cn1ccnc1)c1ccc(F)cc1)N1CCN(c2ccc([N+](=O)[O-])cc2)CC1 | 20.3 | 8.7 | 7 | 1.2 | 1.23 | 32.2 |  |  |
| CC/C(=C(\c1ccccc1)c1ccc(OCCN(C)C)cc1)c1ccccc1 [TAMOXIFEN] |  | 10.9 |  |  |  |  |  |  |
| O=C(O[C@H](Cn1ccnc1)c1ccc(Cl)cc1)N1CCN(c2ccc([N+](=O)[O-])cc2)CC1 | 12.7 | 8.5 | 6.4 | 1.5 | 1.32 | > 64 |  |  |
| O=C(Nc1ccc(N2CCN(C(=O)c3ccco3)CC2)cc1)OC(Cn1ccnc1)c1ccc(F)cc1 (racemic) | 28.9 | 26.4 | 33.4 | 4 | 0.79 | 32.9 | 99 |  |
| O=C(O[C@@H](Cn1ccnc1)c1ccc(Cl)cc1)c1ccc(-c2ccccc2)cc1 | > 64 | 7.8 | 39 | 2 | 0.2 | 32.4 |  |  |
| O=C(OC(Cn1ccnc1)c1ccc(F)cc1)c1ccc(-c2ccccc2)cc1 (racemic) | 32.2 | 7.8 | 10.9 | 0.6 | 0.71 | 32.2 |  |  |
| O=C(OC(Cn1ccnc1)c1ccc(-c2ccccc2)cc1)c1ccc(-c2ccccc2)cc1 (racemic) | 8 | 8.8 | 3.2 | 7.7 | 2.72 | 29.1 |  |  |
| O=C(OC(Cn1ccnc1)c1ccc(F)cc1)N1CCN(c2ccc([N+](=O)[O-])cc2)CC1 (racemic) | 27.2 | 15.5 | 9.2 | 2.6 | 1.68 | 27.2 |  |  |
| CCS(=O)(=O)N1CCN(c2ccc(NC(=O)OC(Cn3ccnc3)c3ccc(F)cc3)cc2)CC1 (racemic) | 38 | > 64 | > 1600 | 17.2 | 0.04 | > 64 | 99 | 50 |
| O=C(OC(Cn1ccnc1)c1ccc(Cl)cc1)N1CCN(c2ccc([N+](=O)[O-])cc2)CC1 (racemic) | 8 | 8.2 | 9.4 | 2.4 | 0.87 | 8 |  |  |
| O=C(Nc1ccc(N2CCN(C(=O)c3ccco3)CC2)cc1)O[C@H](Cn1ccnc1)c1ccc(F)cc1 | > 64 | 37.5 | 288 | 5.2 | 0.13 | > 64 |  |  |
| O=C(OC(Cn1ccnc1)c1ccc(Cl)cc1)N1CCN(C(=O)c2ccco2)CC1 (racemic) | > 64 | > 64 | > 10.9 | 10.7 | 5.84 | > 64 |  |  |
| O=C(O[C@@H](Cn1ccnc1)c1ccc(Cl)cc1)N1CCN(c2ccc([N+](=O)[O-])cc2)CC1 | 12.7 | 8.7 | 8.7 | 2.2 | 1 | 32.2 |  |  |
| O=C(Cn1ccnc1[N+](=O)[O-])NCc1ccccc1 [BENZNIDAZOLE] |  |  |  |  | 1.95 |  |  |  |
| O=C(OC(Cn1ccnc1)c1ccc(Cl)cc1)c1ccc(-c2ccccc2)cc1 (racemic) | 12.7 | 7.2 | 15 | 1.9 | 0.48 | 32.4 |  |  |
| O=C(Nc1ccc(N2CCN(C(=O)c3ccco3)CC2)cc1)O[C@@H](Cn1ccnc1)c1ccc(F)cc1 | > 64 | 26.5 | 15.4 | 4 | 1.72 | > 64 |  |  |
| O=C(O[C@H](Cn1ccnc1)c1ccc(Cl)cc1)c1ccc(-c2ccccc2)cc1 | 32 | 8.2 | 14.6 | 2.1 | 0.56 | 30.1 |  |  |
| Cc1ccc(C(=O)Nc2ccc(S(=O)(=O)O)c3cc(S(=O)(=O)O)cc(S(=O)(=O)O)c23)cc1NC(=O)c1cccc(NC(=O)Nc2cccc(C(=O)Nc3cc(C(=O)Nc4ccc(S(=O)(=O)O)c5cc(S(=O)(=O)O)cc(S(=O)(=O)O)c45)ccc3C)c2)c1 [SURAMIN] |  |  |  |  |  | 0.02 |  |  |
